Holding throughout (format): functional
A short description of assay [1]: DPPH radical scavenging activity at 100 uM. In short, it runs like this: (§1)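 Compound dilutions prepared in 100% DMSO, mixed with 100 µM DPPH in ethanol at 37 °C, shaken vigorously and left to stand 30 min. Absorbance read at 517 nm by UV-vis spectrophotometry. Scavenging reported as percent at 100, 50, 25, 12.5 and 6.25 µM. Vitamins C and E served as standards.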
Background: The DPPH test is a chemical assay of radical scavenging.

Assay [2] in a line: DPPH radical scavenging activity at 50 uM. In short, it runs like this:
as §1

Assay [3] in a line: DPPH radical scavenging activity at 25 uM. In short, it runs like this:
as §1

Assay [4] is described as follows: DPPH radical scavenging activity at 12.5 uM. In short, it runs like this:
as §1

Assay [5] in a line: DPPH radical scavenging activity at 6.25 uM. The method in brief:
as §1

As to `COc1cc2c(c(O)c1OC)-c1c(cc3c(c1OC)OCO3)[C@H](OC(=O)c1ccccc1)[C@H](C)[C@H](C)[C@H]2OC(C)=O`, the Activity was -23.1% in assay [1]; -30.8% in assay [2]; -32.2% in assay [3]; -33.8% in assay [4]; -35.6% in assay [5].
As for `C/C=C(\C)C(=O)O[C@H]1c2cc3c(c(OC)c2-c2c(cc(OC)c(OC)c2O)[C@H](OC(=O)/C(C)=C/C)[C@@]2(CO2)[C@H]1C)OCO3`, the inhibition in assay [1] is 54.7%. Moreover, the Activity came to 51.4% in assay [2], 48.1% in assay [3], 46.2% in assay [4] and 47.4% in assay [5].
Take `C/C=C(\C)C(=O)O[C@@H]1c2cc3c(c4c2C2(CO4)C(=O)C(OC)=C(OC)C=C2[C@@H](OC(=O)c2ccccc2)[C@@](C)(O)[C@H]1C)OCO3` (stereo not given in full): the Activity in assay [1] turned out to be 35.6%; in assay [2] it was 33.9%; in assay [3], 32%; in assay [4], 13.8%; in assay [5], 20.2%.
With `COc1cc2c(c(O)c1OC)-c1c(cc3c(c1OC)OCO3)[C@H](O)[C@H](C)[C@H](C)C2`, the Activity in assay [1] was -4.2%; in assay [2], -1.6%; in assay [3], -10.7%; in assay [4], -18.5%; in assay [5], -38.9%.
For VITAMIN E, the Activity came to 17.6% in assay [1]; 12.9% in assay [2]; 12.6% in assay [3]; 4.9% in assay [4]; 1.3% in assay [5].
On to `C/C=C(\C)C(=O)O[C@H]1[C@@](C)(O)[C@@H](C)[C@H]2O[C@@]13CC(=O)C(OC)=C(OC)C31COc3c4c(cc2c31)OCO4` (stereo not given in full), for which the Activity was -2.8% in assay [1]; -3.7% in assay [2]; -3.2% in assay [3]; -4.7% in assay [4]; -5.3% in assay [5].
Turning to `C/C=C(\C)C(=O)O[C@@H]1C2=CC(OC)=C(OC)C(=O)C23COc2c4c(cc(c23)[C@@H](OC(=O)c2ccccc2)[C@H](C)[C@]1(C)O)OCO4` (stereo not given in full), the Activity in assay [1] is 12.9%; in assay [2], 12.8%; in assay [3], 11.4%; in assay [4] it was 10.3%; in assay [5] it was 8.6%.
Take `O=C1O[C@H]([C@@H](O)CO)C(O)=C1O`: the Activity in assay [1] amounted to 39%; in assay [2], 36.7%; in assay [3] it was 24.9%; in assay [4], 20.7%; in assay [5], 19.2%.
As to `C/C=C(\C)C(=O)O[C@H]1[C@@](C)(O)[C@@H](C)[C@H]2O[C@@]13CC(OC)=C(OC)C(=O)C31COc3c4c(cc2c31)OCO4` (stereo not given in full), the Activity in assay [1] worked out at 8.4%; in assay [2], 6.6%; in assay [3], 6.1%; in assay [4], 3.9%; in assay [5], 3.9%.
With `COc1cc2c(c(OC)c1O)-c1c(cc(OC)c(OC)c1O)C[C@@H](C)[C@@H](C)[C@H]2OC(=O)/C=C/c1ccccc1`, the Activity in assay [1] was determined as 38.1%; in assay [2] it was 34.4%; in assay [3], 32.2%; in assay [4] it was 28.1%; in assay [5], 10%.

A word on the inhibition: it is the change of the read-out against control, counted positive when it falls. A lower inhibition goes with a weak effect.

Values taken from ChEMBL document CHEMBL1146239, “Kadsuphilols A-H, oxygenated lignans from Kadsura philippinensis” (J Nat Prod, 2007).
